# Screens from PubChem.
# E-selectin induc = E-selectin induction in HUVECs, primary screen, imaging, HUVEC, immunofluorescence imaging, single point. normalized: neutral wells 0, TNF-alpha wells 100. AID 686992, 2013. 260,000 tested, 0.37% active. P16581. activation, % at 7.58 µM;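 active = mean E-selectin-positive cell signal at least 10% of the positive control, reached in at least 60% of replicates, without over 20% cell loss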
# Target sequence (P16581 whole entry, looked up): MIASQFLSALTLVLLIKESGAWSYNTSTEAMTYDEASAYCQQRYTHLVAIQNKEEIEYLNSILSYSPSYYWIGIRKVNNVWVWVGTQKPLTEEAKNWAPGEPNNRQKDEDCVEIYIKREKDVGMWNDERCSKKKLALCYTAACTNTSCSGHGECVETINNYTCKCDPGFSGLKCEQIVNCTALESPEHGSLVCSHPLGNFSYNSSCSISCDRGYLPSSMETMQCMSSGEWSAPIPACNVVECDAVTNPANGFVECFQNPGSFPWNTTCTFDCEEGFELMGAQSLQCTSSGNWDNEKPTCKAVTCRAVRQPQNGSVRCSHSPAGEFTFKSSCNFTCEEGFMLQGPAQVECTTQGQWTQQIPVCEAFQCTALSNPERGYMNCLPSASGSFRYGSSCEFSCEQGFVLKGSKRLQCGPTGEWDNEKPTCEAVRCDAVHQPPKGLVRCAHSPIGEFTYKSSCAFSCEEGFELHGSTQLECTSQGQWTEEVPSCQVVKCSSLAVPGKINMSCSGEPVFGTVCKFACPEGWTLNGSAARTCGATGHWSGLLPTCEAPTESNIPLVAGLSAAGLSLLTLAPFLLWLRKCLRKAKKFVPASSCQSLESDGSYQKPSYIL
#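 assay system = HUVEC, human umbilical vein endothelial cells | input = 3,000 HUVEC seeded per well | medium = EGM-2 growth medium on 0.1% gelatin-coated wells | dosing = one compound dose added by pin transfer | signal = immunofluorescence imaging | read-out basis = % PE-positive cells | control set = TNF-alpha, DMSO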
# SIRT5 block = SIRT5 desuccinylase inhibitors, primary screen, biochemical, fluorescence imaging, single point, set 5. NAD-dependent protein deacylase sirtuin-5, mitochondrial (Homo sapiens), Q9NXA8. Purified SirT5, succinyl-peptide AMC, trypsin-coupled fluorescence. inhibition, % at 15 µM. 330,000 tested, 1.1% active. AID 652115, 2013; in the data active = inhibition above about 15%
# DENV2 CPE rescue = inhibitors of DENV2 cytopathic effect, primary screen, cell-based, plate reader, single concentration; DENV2-infected cells, cytopathic effect rescue; CPE inhibition, % at 9.99 µM; 350,000 tested, 1.7% active; AID 651640, 2012; in the data active = CPE inhibition above about 20%, passing the limit was not always enough; tested in BHK-21 cells;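 also: 0% = median of neutral control wells and 100% = median of positive control wells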
# * = called active by the depositor; ? = inconclusive; / = no result shown; ! = not confirmed by another sample. The list is not random: actives were taken first. Their share in the collection is about 2.9%.
SMILES,E-selectin induc,SIRT5 block,DENV2 CPE rescue
COc1ccc(S(=O)(=O)N[C@H]2CC[C@@H](CCNC(=O)CN3CCOCC3)O[C@@H]2CO)cc1,0,0,4
Cc1ccc(NC(=O)c2cnc(SCC(=O)NCC3CCCO3)n(C)c2=O)cc1C (configuration not stated),5,1,1
O=C(N/C(=C/c1ccc([N+](=O)[O-])cc1)C(=O)N1CCCC1)c1ccccc1,/,2,-6
CCn1cc(/C=C(\NC(=O)c2ccccc2OC)C(=O)NCCN2CCOCC2)c2ccccc21,0,1,22*
COc1ccc(CC(=O)Nc2ccc(C(C)=O)cc2)cc1,3,-2,0
Cc1ccc(F)cc1C(=O)N1CCCCC1c1cc(C(=O)NC(C)C)no1 (configuration not stated),0,-4,56*
C[C@@H]1CN([C@@H](C)CO)C(=O)Cc2cc(NS(=O)(=O)c3cccs3)ccc2O[C@@H]1CN(C)C(=O)Nc1cccc2ccccc12,-9,/,-3
CCCCCCCCN1C(=O)[C@H](CC(=O)NCC2CCCCC2)C[C@@]2(C(=O)OC)CCCCC=C12,/,16*,2
CC(C)NC(=O)Nc1cccc2c1O[C@H](CN(C)Cc1ccc(C(F)(F)F)cc1)[C@@H](C)CN([C@@H](C)CO)C2=O,-17,3,16
CN1C(=O)c2cc(NS(=O)(=O)c3ccc(Cl)cc3)ccc2OC[C@@H]2O[C@H](CC(=O)O)CC[C@H]21,0,-3,7
O=C(O)CNC(=O)c1ccc(NS(=O)(=O)c2ccc3ccccc3c2)cc1,/,2,31*
C[C@@H]1CN([C@H](C)CO)S(=O)(=O)c2ccc(-c3ccccc3F)cc2O[C@H]1CN(C)Cc1cccnc1,1,7,6
CO[C@H]1CN(C)C(=O)c2ccc(NC(=O)Nc3ccc(Cl)cc3)cc2OC[C@H](C)N(C)C[C@H]1C,0,1,27*
COc1ccc(NC(=O)Nc2ccc(Br)cn2)cc1OC,/,7,/
C=C(C)CN(CC)C(=O)c1ccc(OC2CCN(S(=O)(=O)N(C)C)CC2)cc1,/,17*,3
C[C@@H]1CN([C@H](C)CO)C(=O)c2cc(C#Cc3cccc(F)c3)cnc2O[C@@H]1CN(C)C(=O)C1CCCCC1,0,5,-10
COc1cccc(-c2ccc3c(c2)O[C@@H](CN(C)Cc2cncnc2)[C@H](C)CN([C@H](C)CO)S3(=O)=O)c1,0,-2,7
CC1c2[nH]c3ccccc3c2C[C@H]2C(=O)N(CCCO)CC(=O)N12 (some centres not stated),0,1,-4
C[C@H]1CN([C@@H](C)CO)C(=O)c2c(c3ccccc3n2C)-c2ccccc2CO[C@H]1CN(C)S(=O)(=O)c1ccc(C(F)(F)F)cc1,11,0,7
CCOc1c(Br)cc(Br)cc1/C=C1\SC(N)=NC1=O,0,15*,-3
COc1ccc(N(CC(=O)Nc2cccnc2)S(C)(=O)=O)cc1,/,-1,3
O=C(NCc1ccccc1)c1ccc2c(c1)S(=O)(=O)c1cc(Cl)ccc1C2=O,1,/,-14
CN(C)C(=O)c1ccc(-c2ccc3c(c2)[C@H]2[C@H](CCN2C(=O)c2ccccn2)[C@H](CO)N3)cc1,0,/,26*
CC(C(=O)Nc1ccc(F)c(F)c1F)N(C)CCOc1ccccc1 (configuration not stated),/,2,9
COc1ccc2ccccc2c1/C=N/NC(=O)c1cccc(Br)c1,/,-3,7
SMILES,E-selectin induc,SIRT5 block,DENV2 CPE rescue
CN(C)c1ccc2c(c1)[C@H]1C[C@H](CC(=O)NCc3ccc(Oc4ccccc4)cc3)O[C@H](CO)[C@H]1O2,4,21*,1
CC1CCCC(NC(=O)COC(=O)COc2cccc(F)c2)C1C (configuration not stated),0,/,4
C=CCC1(CC=C)CCCN1C(=O)CC1C(=O)NCCN1Cc1cccc(OC)c1 (configuration not stated),-5,1,-2
CC(=O)NCCNC(=O)c1ccc2c(c1)S(=O)(=O)c1ccccc1C2=O,/,1,9
O=C(/C=C/c1ccco1)NCCc1ccccc1,/,-5,3
CCCC#Cc1ccc2c(c1)O[C@H](CN(C)C(=O)Nc1ccc(OC)cc1)[C@@H](C)CN([C@H](C)CO)S2(=O)=O,/,13,5
Cc1cccc(CC(=O)c2c[nH]c3ccccc23)c1,75*,/,-4
COc1ccc(-c2ccc([C@H]3[C@@H](CO)N4CCCCN(C(=O)NC(C)C)C[C@H]34)cc2)cc1,0,-1,31*
O=C(CN1CCOCC1)N[C@@H]1CC[C@H](CCNC(=O)C2CCCCC2)O[C@H]1CO,0,15*,8
O=[N+]([O-])c1cccc(-c2csc(Nc3ccccc3)n2)c1,-1,-1,1
CN(C)c1ccc(/C=N/N2CCN(Cc3ccccc3Cl)CC2)cc1,/,2,55*
CNC[C@@H]1OCc2ccccc2-c2ccccc2C(=O)N([C@@H](C)CO)C[C@@H]1C,0,1,33*!
CNC(=S)Nc1ccc2[nH]c(=O)[nH]c2c1,3,21*,-6
CCN(CC)c1ccc(N=C2C=CC(=O)C=C2NC(C)=O)cc1,1,/,13
CC(CCC(=O)NN)C1CCC2C3CCC4CC(O)CCC4(C)C3CCC12C (configuration not stated),0,-1,-6
O=C(C1CCOCC1)N1CC[C@@H]2[C@H]1c1cc(-c3ccc(F)cc3)ccc1N[C@@H]2CO,2,0,-6
CO[C@@H]1CN(C)C(=O)c2ccc(NC(=O)c3cnccn3)cc2OC[C@@H](C)NC[C@H]1C,0,15*,-1
C[C@H]1CN([C@@H](C)CO)C(=O)c2cccc(NC(=O)c3ccncc3)c2O[C@@H]1CN(C)S(=O)(=O)c1ccccc1,3,/,9
COc1ccc(S(=O)(=O)Nc2ccc3c(c2)C(=O)N([C@@H](C)CO)C[C@H](C)[C@H](CN(C)Cc2ccc4c(c2)OCO4)OCCCC[C@@H](C)O3)cc1,1,10,-6
CCCn1c(=S)[nH]c2cc(Cl)ccc21,3,1,7
O=C(CSC(=S)N1CCCCC1)Nc1ncc2c(n1)CC(c1ccco1)CC2=O (configuration not stated),1,1,11
Cc1nc2c(OCCC3CCCCC3)cccn2c1N(C)C(=O)CCC1CCCC1,0,4,41*
CCc1ccc(N2C(=O)Cc3c2nc(N)c(C#N)c3N)cc1,/,-1,-2
CC(C)NC(=O)Nc1ccc2c(c1)CC(=O)N([C@@H](C)CO)C[C@@H](C)[C@H](CN(C)Cc1ccc(C(=O)O)cc1)O2,6,-3,?
Cc1ccc(-c2cnc3c(c2)C(=O)N([C@H](C)CO)C[C@@H](C)[C@@H](CN(C)C(=O)Cc2ccncc2)O3)cc1,1,13,1
CN(C)CC#Cc1ccc([C@H]2[C@@H](CO)N3C(=O)CN(C(=O)Cc4ccccc4)C[C@H]23)cc1,0,-3,6
C/C(CC(=O)Nc1cc(Cl)ccc1C)=N\NC(=O)C(=O)N1CCCC1,0,28*,-7
